Measurements as given in ChEMBL document CHEMBL3593158, “Dirchromones: Cytotoxic Organic Sulfur Compounds Isolated from Dirca palustris” (J Nat Prod, 2015).
≈ marks a conversion by molar mass, not a printed value. Calls of active or inactive are those of the source. No cut-off for these calls is given here.

How the values were obtained:
Staphylococcus aureus = assay: Antibacterial activity against Staphylococcus aureus ATCC 25923 incubated for 24 hrs by microdilution method; type: functional
Outline: (§1)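 Modified microdilution in nutrient broth with exponentially growing bacteria per well: E. coli at 5 × 10^3, S. aureus at 3.5 × 10^4. Increasing compound concentrations were dissolved in DMSO and diluted in broth (final DMSO 0.1% v/v). Plates incubated 24 h at 37 °C.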

[1] = Cytotoxicity against human WS1 cells assessed as inhibition of cell growth incubated for 48 hrs by Hoechst assay; type: cell-based; details: WS1, 48 h
Outline: (§2)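 Cells from ATCC, grown in MEM with Earle's salts, 10% fetal calf serum, vitamins, sodium pyruvate, nonessential amino acids and penicillin/streptomycin at 37 °C in humidified 5% CO2. 5 × 10^3 exponentially growing cells per well adhered for 16 h, then were exposed 48 h to increasing concentrations in medium (final DMSO 0.5% v/v). Hoechst staining read-out; IC50 is the concentration inhibiting growth by 50%.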

A549 [2] = assay: Cytotoxicity against human A549 cells assessed as inhibition of cell growth incubated for 48 hrs by Hoechst assay; type: functional, cell-based; details: A549, 48 h; outline: as §2
A549 [3] = assay: Selectivity index, ratio of IC50 for human A549 cells to IC50 for human DLD1 cells; type: functional
DLD-1 = assay: Selectivity index, ratio of IC50 for human WS1 cells to IC50 for human DLD1 cells; type: functional
Escherichia coli = assay: Antibacterial activity against Escherichia coli ATCC 25922 incubated for 24 hrs by microdilution method; type: functional, organism-based; outline: as §1
[4] = Cytotoxicity against human DLD1 cells assessed as inhibition of cell growth incubated for 48 hrs by Hoechst assay; type: functional, cell-based; details: DLD-1, 48 h; outline: as §2
Candida albicans = assay: Antifungal activity against Candida albicans incubated for 24 hrs by microdilution method; type: functional, organism-based
Outline: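 Yeast tested by modified microdilution at 2 × 10^3 C. albicans per well in Sabouraud dextrose. Compounds were dissolved in DMSO, diluted in Sabouraud dextrose and added at increasing concentrations (final DMSO 0.1% v/v). Plates incubated 24 h at 37 °C.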

Row | Compound | MIC90 (Staphylococcus aureus) [µg/mL] | IC50 [1] [µM] | IC50 (A549 [2]) [µM] | Ratio IC50 (A549 [3]) | Ratio IC50 (DLD-1) | Activity (Escherichia coli) | IC50 [4] [µM] | Activity (Candida albicans) | MIC90 (Staphylococcus aureus; ATCC 25923, 24 h) [µg/mL]
1 | GENTAMICIN | 0.04 |  |  |  |  |  |  |  | 
2 | COc1ccc2oc(/C=C/[S+](C)[O-])cc(=O)c2c1 (stereo not drawn) |  | 6 | 9 | 8.2 | 5 | inactive | 1.1 | inactive | 4.1 (≈ 15.5 µM)
3 | COc1ccc2c(=O)cc(/C=C/[S+](C)[O-])oc2c1OC (stereo not drawn) |  | > 10 | > 10 |  |  | inactive | 3.3 | inactive | 18.4 (≈ 62.5 µM)
4 | COc1ccc2c(=O)cc(/C=C/[S+](C)[O-])oc2c1O (stereo not drawn) |  | > 10 | > 10 |  |  | inactive | > 10 | inactive | 14 (≈ 49.9 µM)
5 | COc1cc2oc(/C=C/[S+](C)[O-])cc(=O)c2cc1OC (stereo not drawn) |  | > 10 | > 10 |  |  | inactive | 4.2 | inactive | 18.4 (≈ 62.5 µM)
6 | COc1cc([C@@H]2c3cc4c(cc3[C@@H](O[C@@H]3O[C@@H]5CO[C@@H](C)O[C@H]5[C@H](O)[C@H]3O)[C@H]3COC(=O)[C@H]23)OCO4)cc(OC)c1O [ETOPOSIDE] |  | > 10 | 0.48 |  |  |  | 3.3 |  | 
7 | C[S+]([O-])/C=C/c1cc(=O)c2ccccc2o1 (stereo not drawn) |  | 9 | 10 | 10 | 9 | inactive | 1 | inactive | 3.7 (≈ 15.8 µM)
8 | COc1ccc2c(=O)cc(/C=C/[S+](C)[O-])oc2c1 (stereo not drawn) |  | 9 | 10.5 | 5.8 | 5 | inactive | 1.8 | inactive | 8.3 (≈ 31.4 µM)
9 | C[S+]([O-])/C=C/c1cc(=O)c2cc(O)ccc2o1 (stereo not drawn) |  | > 10 | > 10 |  |  | inactive | > 10 | inactive | 7.8 (≈ 31.2 µM)
10 | COc1cc2oc(/C=C/[S+](C)[O-])cc(=O)c2cc1O (stereo not drawn) |  | > 10 | > 10 |  |  | inactive | > 10 | inactive | 14 (≈ 49.9 µM)
